Test results published in ChEMBL document CHEMBL1134286, “Novel erythromycin derivatives with aryl groups tethered to the C-6 position are potent protein synthesis inhibitors and active against multidrug-resistant respiratory pathogens” (J Med Chem, 2001).
≈ marks a conversion by molar mass, not a printed value.

Experiments:
Assay type in all cases: functional
[1] = Minimum inhibitory concentration against Streptococcus pyogenes PIU2548 efflux
How it was run: (§1)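 MICs were determined by agar dilution following National Committee for Clinical Laboratory Standards recommendations. Values are in µg/mL.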

Streptococcus pneumoniae [2] = assay: Minimum inhibitory concentration against Streptococcus pneumoniae 5649 efflux; how it was run: as §1
[3] = Minimum inhibitory concentration against Streptococcus pneumoniae 5737 MLSB; how it was run: as §1
[4] = Minimum inhibitory concentration against Streptococcus pyogenes 930MLSB; how it was run: as §1
Staphylococcus aureus [5] = assay: Minimum inhibitory concentration against Staphylococcus aureus A 5177 MLSB-i; how it was run: as §1
Streptococcus pneumoniae [6] = assay: Minimum inhibitory concentration against Streptococcus pneumoniae ATCC 6303 Ery-S; how it was run: as §1
Staphylococcus aureus [7] = assay: Minimum inhibitory concentration against Staphylococcus aureus ATCC 6538PEry-S; conditions: ATCC 6538P; how it was run: as §1
Staphylococcus aureus [8] = assay: Minimum inhibitory concentration against Staphylococcus aureus A 5278 MLSB-c; how it was run: as §1
[9] = Minimum inhibitory concentration against Streptococcus pyogenes EES 61 Ery-S; how it was run: as §1
[10] = Minimum inhibitory concentration against Haemophilus influenzae DILL Amp-R; how it was run: as §1

Compound | MIC [1] | MIC (Streptococcus pneumoniae [2]) | MIC [3] | MIC [4] | MIC (Staphylococcus aureus [5]) | MIC (Streptococcus pneumoniae [6]) | MIC (Staphylococcus aureus [7]) | MIC (Staphylococcus aureus [8]) | MIC [9] | MIC [10]
CC[C@H]1OC(=O)[C@H](C)C(=O)[C@H](C)[C@@H](O[C@@H]2O[C@H](C)C[C@H](N(C)C)[C@H]2O)[C@](C)(OC/C=C/c2ccc3cccnc3c2)C[C@@H](C)C(=O)[C@H](C)[C@H]2NC(=O)O[C@@]21C | 1 µg/mL (≈ 1.31 µM) | 0.5 µg/mL (≈ 0.653 µM) | 4 µg/mL (≈ 5.22 µM) | > 128 µg/mL | 0.05 µg/mL (≈ 0.0653 µM) | 0.03 µg/mL (≈ 0.0392 µM) | 0.05 µg/mL (≈ 0.0653 µM) | > 100 µg/mL | 0.03 µg/mL (≈ 0.0392 µM) | 4 µg/mL (≈ 5.22 µM)
CC[C@H]1OC(=O)[C@H](C)C(=O)[C@H](C)[C@@H](O[C@@H]2O[C@H](C)C[C@H](N(C)C)[C@H]2O)[C@](C)(OC/C=C/c2ccc(Cl)cc2)C[C@@H](C)C(=O)[C@H](C)[C@@H](O)[C@]1(C)O | 2 µg/mL (≈ 2.76 µM) | 2 µg/mL (≈ 2.76 µM) | 32 µg/mL (≈ 44.2 µM) | 32 µg/mL (≈ 44.2 µM) | 1.56 µg/mL (≈ 2.15 µM) | 1 µg/mL (≈ 1.38 µM) | 1.56 µg/mL (≈ 2.15 µM) | > 100 µg/mL | 0.5 µg/mL (≈ 0.69 µM) | 64 µg/mL (≈ 88.4 µM)
C=CCO[C@]1(C)C[C@@H](C)C2=NCCN3C(=O)O[C@](C)([C@@H](CC)OC(=O)[C@H](C)C(=O)[C@H](C)[C@H]1O[C@@H]1O[C@H](C)C[C@H](N(C)C)[C@H]1O)[C@H]3[C@H]2C | 4 µg/mL (≈ 6.03 µM) | 0.5 µg/mL (≈ 0.753 µM) | > 128 µg/mL | > 128 µg/mL | 1.56 µg/mL (≈ 2.35 µM) | 0.25 µg/mL (≈ 0.377 µM) | 1.56 µg/mL (≈ 2.35 µM) | > 100 µg/mL | 0.25 µg/mL (≈ 0.377 µM) | 32 µg/mL (≈ 48.2 µM)
CC[C@H]1OC(=O)[C@H](C)C(=O)[C@H](C)[C@@H](O[C@@H]2O[C@H](C)C[C@H](N(C)C)[C@H]2O)[C@](C)(OC/C=C/c2cnc3ccccc3c2)C[C@@H](C)C(=O)[C@H](C)[C@H]2N(C)C(=O)O[C@]12C | 0.25 µg/mL (≈ 0.321 µM) | 0.25 µg/mL (≈ 0.321 µM) | 1 µg/mL (≈ 1.28 µM) | 4 µg/mL (≈ 5.13 µM) | 0.1 µg/mL (≈ 0.128 µM) | 0.03 µg/mL (≈ 0.0385 µM) | 0.1 µg/mL (≈ 0.128 µM) | > 100 µg/mL | 0.015 µg/mL (≈ 0.0192 µM) | 4 µg/mL (≈ 5.13 µM)
C=CCO[C@]1(C)C[C@@H](C)C(=O)[C@H](C)[C@H]2N(CCN(C)C)C(=O)O[C@]2(C)[C@@H](CC)OC(=O)[C@H](C)C(=O)[C@H](C)[C@H]1O[C@@H]1O[C@H](C)C[C@H](N(C)C)[C@H]1O | 4 µg/mL (≈ 5.63 µM) | 2 µg/mL (≈ 2.82 µM) | > 128 µg/mL | > 128 µg/mL | 6.2 µg/mL (≈ 8.73 µM) | 1 µg/mL (≈ 1.41 µM) | 6.2 µg/mL (≈ 8.73 µM) | > 100 µg/mL | 0.5 µg/mL (≈ 0.704 µM) | 64 µg/mL (≈ 90.2 µM)
CC[C@H]1OC(=O)[C@H](C)C(=O)[C@H](C)[C@@H](O[C@@H]2O[C@H](C)C[C@H](N(C)C)[C@H]2O)[C@](C)(OCC2CC2c2cnc3ccccc3c2)C[C@@H](C)C(=O)[C@H](C)[C@H]2NC(=O)O[C@@]21C (some centres undefined) | 0.25 µg/mL (≈ 0.321 µM) | 0.5 µg/mL (≈ 0.641 µM) | 32 µg/mL (≈ 41 µM) | 4 µg/mL (≈ 5.13 µM) | 0.05 µg/mL (≈ 0.0641 µM) | 0.03 µg/mL (≈ 0.0385 µM) | 0.05 µg/mL (≈ 0.0641 µM) | > 100 µg/mL | 0.03 µg/mL (≈ 0.0385 µM) | 
CC[C@H]1OC(=O)[C@H](C)C(=O)[C@H](C)[C@@H](O[C@@H]2O[C@H](C)C[C@H](N(C)C)[C@H]2O)[C@](C)(OC/C=C/c2ccc3[nH]cnc3c2)C[C@@H](C)C(=O)[C@H](C)[C@H]2NC(=O)O[C@@]21C | 2 µg/mL (≈ 2.65 µM) | 4 µg/mL (≈ 5.3 µM) | 8 µg/mL (≈ 10.6 µM) | 4 µg/mL (≈ 5.3 µM) | 0.1 µg/mL (≈ 0.132 µM) | 0.03 µg/mL (≈ 0.0397 µM) | 0.1 µg/mL (≈ 0.132 µM) | > 100 µg/mL | 0.03 µg/mL (≈ 0.0397 µM) | 4 µg/mL (≈ 5.3 µM)
CC[C@H]1OC(=O)[C@H](C)[C@@H](O[C@H]2C[C@@](C)(OC)[C@@H](O)[C@H](C)O2)[C@H](C)[C@@H](O[C@@H]2O[C@H](C)C[C@H](N(C)C)[C@H]2O)[C@](C)(OC/C=C/c2cnc3ccccc3c2)C[C@@H](C)C(=O)[C@H](C)[C@@H](O)[C@]1(C)O | 4 µg/mL (≈ 4.44 µM) | 4 µg/mL (≈ 4.44 µM) | 128 µg/mL (≈ 142 µM) | 64 µg/mL (≈ 71 µM) | 3.1 µg/mL (≈ 3.44 µM) | 0.06 µg/mL (≈ 0.0666 µM) | 0.2 µg/mL (≈ 0.222 µM) | > 100 µg/mL | 0.06 µg/mL (≈ 0.0666 µM) | 8 µg/mL (≈ 8.88 µM)
C=CCO[C@]1(C)C[C@@H](C)C(=O)[C@H](C)[C@@H](O)[C@](C)(O)[C@@H](CC)OC(=O)[C@H](C)C(=O)[C@H](C)[C@H]1O[C@@H]1O[C@H](C)C[C@H](N(C)C)[C@H]1O | 32 µg/mL (≈ 52.1 µM) | 8 µg/mL (≈ 13 µM) | > 128 µg/mL | > 128 µg/mL | 50 µg/mL (≈ 81.5 µM) | 4 µg/mL (≈ 6.52 µM) | 12.5 µg/mL (≈ 20.4 µM) | > 100 µg/mL |  | > 128 µg/mL
CC[C@H]1OC(=O)[C@H](C)C(=O)[C@H](C)[C@@H](O[C@@H]2O[C@H](C)C[C@H](N(C)C)[C@H]2O)[C@](C)(OCCN)C[C@@H](C)C(=O)[C@H](C)[C@@H](O)[C@]1(C)O | 12.5 µg/mL (≈ 20.3 µM) |  |  | > 100 µg/mL | 25 µg/mL (≈ 40.5 µM) |  | 25 µg/mL (≈ 40.5 µM) | > 100 µg/mL | 6.2 µg/mL (≈ 10.1 µM) | 

The remaining lines, values ahead:

MIC [1] | MIC (Streptococcus pneumoniae [2]) | MIC [3] | MIC [4] | MIC (Staphylococcus aureus [5]) | MIC (Streptococcus pneumoniae [6]) | MIC (Staphylococcus aureus [7]) | MIC (Staphylococcus aureus [8]) | MIC [9] | MIC [10] | Compound
4 µg/mL (≈ 5.66 µM) | 4 µg/mL (≈ 5.66 µM) | > 64 µg/mL | > 64 µg/mL | 1.56 µg/mL (≈ 2.21 µM) | 0.25 µg/mL (≈ 0.354 µM) | 3.1 µg/mL (≈ 4.39 µM) | > 100 µg/mL | 0.5 µg/mL (≈ 0.707 µM) | 16 µg/mL (≈ 22.6 µM) | CC[C@H]1OC(=O)[C@H](C)C(=O)[C@H](C)[C@@H](O[C@@H]2O[C@H](C)C[C@H](N(C)C)[C@H]2O)[C@](C)(OCCNCc2ccccc2)C[C@@H](C)C(=O)[C@H](C)[C@@H](O)[C@]1(C)O
2 µg/mL (≈ 2.58 µM) | 2 µg/mL (≈ 2.58 µM) | 16 µg/mL (≈ 20.7 µM) | > 128 µg/mL | 0.2 µg/mL (≈ 0.258 µM) | 0.03 µg/mL (≈ 0.0388 µM) | 0.39 µg/mL (≈ 0.504 µM) | > 100 µg/mL | 0.125 µg/mL (≈ 0.161 µM) | 4 µg/mL (≈ 5.17 µM) | CC[C@H]1OC(=O)[C@H](C)C(=O)[C@H](C)[C@@H](O[C@@H]2O[C@H](C)C[C@H](N(C)C)[C@H]2O)[C@](C)(OCCNCCCCc2ccccc2)C[C@@H](C)C(=O)[C@H](C)[C@H]2NC(=O)O[C@@]21C
2 µg/mL (≈ 2.68 µM) | 2 µg/mL (≈ 2.68 µM) | > 128 µg/mL | > 128 µg/mL | 0.1 µg/mL (≈ 0.134 µM) | 0.03 µg/mL (≈ 0.0402 µM) | 0.2 µg/mL (≈ 0.268 µM) | > 100 µg/mL | 0.03 µg/mL (≈ 0.0402 µM) | 4 µg/mL (≈ 5.36 µM) | CC[C@H]1OC(=O)[C@H](C)C(=O)[C@H](C)[C@@H](O[C@@H]2O[C@H](C)C[C@H](N(C)C)[C@H]2O)[C@](C)(OCCNCCc2ccccc2)C[C@@H](C)C(=O)[C@H](C)[C@H]2NC(=O)O[C@@]21C
1.56 µg/mL (≈ 2.2 µM) | 2 µg/mL (≈ 2.83 µM) | > 128 µg/mL | > 100 µg/mL | 3.1 µg/mL (≈ 4.38 µM) | 0.25 µg/mL (≈ 0.353 µM) | 6.2 µg/mL (≈ 8.76 µM) | > 100 µg/mL | 0.39 µg/mL (≈ 0.551 µM) | 32 µg/mL (≈ 45.2 µM) | CC[C@H]1OC(=O)[C@H](C)C(=O)[C@H](C)[C@@H](O[C@@H]2O[C@H](C)C[C@H](N(C)C)[C@H]2O)[C@](C)(OCCNCc2ccncc2)C[C@@H](C)C(=O)[C@H](C)[C@@H](O)[C@]1(C)O
2 µg/mL (≈ 2.61 µM) | 1 µg/mL (≈ 1.31 µM) | 128 µg/mL (≈ 167 µM) | 64 µg/mL (≈ 83.6 µM) | 0.2 µg/mL (≈ 0.261 µM) | 0.03 µg/mL (≈ 0.0392 µM) | 0.2 µg/mL (≈ 0.261 µM) | > 100 µg/mL | 0.03 µg/mL (≈ 0.0392 µM) | 4 µg/mL (≈ 5.22 µM) | CC[C@H]1OC(=O)[C@H](C)C(=O)[C@H](C)[C@@H](O[C@@H]2O[C@H](C)C[C@H](N(C)C)[C@H]2O)[C@](C)(OC/C=C/c2ccnc3ccccc23)C[C@@H](C)C(=O)[C@H](C)[C@H]2NC(=O)O[C@@]21C
2 µg/mL (≈ 2.73 µM) | 2 µg/mL (≈ 2.73 µM) | > 128 µg/mL | > 128 µg/mL | 0.39 µg/mL (≈ 0.533 µM) | 0.03 µg/mL (≈ 0.041 µM) | 0.2 µg/mL (≈ 0.273 µM) | > 100 µg/mL | 0.03 µg/mL (≈ 0.041 µM) | 2 µg/mL (≈ 2.73 µM) | CC[C@H]1OC(=O)[C@H](C)C(=O)[C@H](C)[C@@H](O[C@@H]2O[C@H](C)C[C@H](N(C)C)[C@H]2O)[C@](C)(OCCNCc2ccccc2)C[C@@H](C)C(=O)[C@H](C)[C@H]2NC(=O)O[C@@]21C
